This is an account of results in ChEMBL document CHEMBL4732088, “Identification and optimization of piperlongumine analogues as potential antioxidant and anti-inflammatory agents via activation of Nrf2” (Eur J Med Chem, 2021).

Activity calls are given as the source filed them. No cut-off for these calls is given here.

In assay [1] the test system is PC-12. Description: Protection against 6-OHDA-induced mitochondrial dysfunction in rat PC12 cells assessed as change in mitochondrial membrane potential at 20 uM pretreated with compound followed by 6-OHDA addition by JC-1 staining based flow cytometry (reference value: 73.2 %). Type of assay: functional. The essentials:
(§1)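 Mitochondrial membrane potential in PC12 cells pretreated with compound (5, 10, 20 μM), then exposed to H₂O₂ (200 μM) or 6-OHDA (150 μM). JC-1 staining, red-to-green fluorescence shift read by flow cytometry. Mean ± SD, n = 3.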
(In general: In flow cytometry, cells or beads pass a laser one at a time.)

Assay [2] can be described thus: Antioxidant activity assessed as ABTS radical scavenging activity. Type of assay: functional.
Assay [3] deals with T1, Nuclear factor erythroid 2-related factor 2 (Rattus norvegicus) (UniProt O54968).
T1 sequence (whole entry): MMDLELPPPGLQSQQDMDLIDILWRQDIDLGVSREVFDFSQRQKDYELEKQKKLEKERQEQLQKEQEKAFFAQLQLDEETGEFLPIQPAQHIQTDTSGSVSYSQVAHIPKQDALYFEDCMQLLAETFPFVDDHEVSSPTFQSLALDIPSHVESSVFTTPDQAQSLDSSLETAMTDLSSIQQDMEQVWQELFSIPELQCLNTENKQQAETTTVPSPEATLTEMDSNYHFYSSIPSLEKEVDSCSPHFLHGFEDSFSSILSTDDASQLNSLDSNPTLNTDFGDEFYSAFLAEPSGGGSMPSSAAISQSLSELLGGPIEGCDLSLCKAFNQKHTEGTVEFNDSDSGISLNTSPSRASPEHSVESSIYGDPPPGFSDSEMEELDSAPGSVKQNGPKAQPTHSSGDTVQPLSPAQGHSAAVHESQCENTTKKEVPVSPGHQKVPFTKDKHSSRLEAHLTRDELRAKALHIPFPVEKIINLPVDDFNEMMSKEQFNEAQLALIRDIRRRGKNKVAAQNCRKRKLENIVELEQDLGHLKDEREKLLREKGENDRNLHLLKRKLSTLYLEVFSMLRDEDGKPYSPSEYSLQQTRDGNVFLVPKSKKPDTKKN
Description: Activation of Nrf2 in rat PC12 cells assessed as increase in TrxR1 protein level at 20 uM after 24 hrs by Western blot analysis. Type of assay: cell-based. Conditions: PC-12, filed as activator.

Assay [4] has as its system PC-12. Description: Neuroprotective activity against 6-OHDA-induced cell death in rat PC12 cells assessed as cell viability at 20 uM preincubated for 30 mins in presence of brusatol […] and measured after 24 hrs by MTT assay. In kind it is functional, cell-based. Conditions: time 24.5 hrs.
Assay [5] concerns the target T2, Nuclear factor erythroid 2-related factor 2 (Mus musculus) (UniProt Q60795).
T2 sequence (whole entry): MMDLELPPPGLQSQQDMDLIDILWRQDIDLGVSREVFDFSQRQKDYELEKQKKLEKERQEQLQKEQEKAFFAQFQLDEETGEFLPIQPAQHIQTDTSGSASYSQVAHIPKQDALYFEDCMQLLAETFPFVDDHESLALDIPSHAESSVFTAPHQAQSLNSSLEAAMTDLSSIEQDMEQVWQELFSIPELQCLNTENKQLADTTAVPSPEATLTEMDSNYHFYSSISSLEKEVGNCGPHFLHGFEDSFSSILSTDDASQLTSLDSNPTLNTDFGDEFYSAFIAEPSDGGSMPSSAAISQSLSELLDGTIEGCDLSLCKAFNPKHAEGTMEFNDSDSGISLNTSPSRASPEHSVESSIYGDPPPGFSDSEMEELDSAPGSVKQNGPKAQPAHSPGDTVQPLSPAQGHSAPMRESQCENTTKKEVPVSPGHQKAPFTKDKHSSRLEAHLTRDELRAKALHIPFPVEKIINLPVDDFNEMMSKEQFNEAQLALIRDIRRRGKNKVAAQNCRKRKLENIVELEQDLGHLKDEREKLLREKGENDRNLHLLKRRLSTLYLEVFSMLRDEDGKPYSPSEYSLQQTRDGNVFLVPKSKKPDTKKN
As to the kind of experiment: Activation of Nrf2 in mouse BV2 cells assessed as upregulation of GCLC protein expression after 24 hrs by Western blot analysis. Conditions: BV-2, filed as activator, dose 5-20 µM. Type of assay: cell-based. The essentials:
(§2)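 BV2 microglia exposed to compound for 24 h over a concentration series; Nrf2, NQO1, HO-1, TrxR1, GCLM and GCLC protein levels read by Western blot.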
In general terms: A western blot detects proteins with antibodies after separation by electrophoresis.

Another assay relates to BV-2. Description: Antiinflammatory activity in mouse BV2 cells transfected with Nrf2 siRNA assessed as inhibition of LPS-induced IL-6 production at 20 uM pretreated with compound followed by LPS stimulation for 18 hrs.
Assay [6] concerns PC-12. Description: Protection against 6-OHDA-induced mitochondrial dysfunction in rat PC12 cells assessed as change in mitochondrial membrane potential loss at 5 uM pretreated with compound followed by 6-OHDA addition by JC-1 staining based flow cytometry (reference value: 26.8 %). In kind it is functional. The essentials: as §1
The subject of assay [7] is PC-12. Description: Protection against H2O2-induced apoptosis in rat PC12 cells assessed as necrotic cells at 5 uM incubated for 24 hrs by annexin V FITC/propidium iodide staining based flow cytometry (reference value: 0.6 %). Type of assay: functional.
Assay [8] concerns the target T2, Nuclear factor erythroid 2-related factor 2 (Mus musculus). Description: Activation of Nrf2 in mouse BV2 cells assessed as upregulation of HO-1 protein expression after 24 hrs by Western blot analysis. Type of assay: cell-based. Conditions: BV-2, filed as activator, dose 5-20 µM. The essentials:
as §2

For the compound `CCN(C)C(=O)N1CCN(C(=O)/C=C/c2ccc(F)cc2)C1=O`, the Activity in the assay on PC-12 [1] is 89.3%; in assay [5], “Dose-dependent effect”; in the assay with PC-12 [6] it was 20.5%; with PC-12 [7], 0.9%; in assay [8], “Dose-dependent effect”. In addition, the result (in assay [2]; with PC-12 [4]; with BV-2) was inactive. In addition, the result in assay [3] was Active.
